Results on 26 compounds are retold here after ChEMBL document CHEMBL3091288, “Fluorine Scanning by Nonselective Fluorination: Enhancing Raf/MEK Inhibition while Keeping Physicochemical Properties” (ACS Med Chem Lett, 2013).

Converted amounts (≈) assume the structure as drawn. Some results are limits rather than exact numbers.

Data set [1] deals with Dual specificity mitogen-activated protein kinase kinase 1 (Homo sapiens, UniProt Q02750). Briefly: Inhibition of MEK1 (unknown origin) assessed as phosphorylation of Erk2 preincubated for 30 mins followed by FAM-Erktide addition measured after 60 mins by IMAP fluorescence polarization assay. (Polarisation of emitted light reports the rotation of a fluorescent probe.)
Data set [2] is described as follows: Permeability of the compound at pH 6.5 by PAMPA. The class given is ADME. Particulars: read-out: permeability. Background: PAMPA measures passive passage across an artificial lipid membrane.
The target of data set [3] is RAF proto-oncogene serine/threonine-protein kinase (Homo sapiens, UniProt P04049). Briefly: Inhibition of C-Raf (unknown origin) assessed as phosphorylation of MEK1 after 45 mins by TR-FRET assay. (In general: TR-FRET usually uses a lanthanide donor and a delayed reading to cut background.)
Data set [4] deals with Liver microsome. The data set is described as follows: Clearance in human liver microsomes at 5 uM by LC-MS/MS analysis. The data set is classed as ADME.
A short description of data set [5]: Solubility of the compound in fasted state simulated intestinal fluid measured after overnight incubation by UV-HPLC analysis. The data set is classed as ADME.
Data set [6] concerns HCT-116. Briefly: Antiproliferative activity against human HCT116 cells assessed as cell viability after 96 hrs by cell counting kit-8 assay. To be noted: HCT-116, 96 h. The data set is classed as functional, cell-based.
Data set [7] is described as follows: AUC (0 to 24 hrs) in BALB-nu/nu mouse at 100 mg/kg, po by LC-MS/MS analysis. The class given is ADME, organism-based. On the set-up: time < 24 hr, dose 100 mg/kg, route oral. Particulars: plasma. The gist of the method:
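Mice received a single oral dose of 100 mg/kg, formulated as a solution in 5% DMSO, 5% Cremophor EL, 15% PEG400, 15% HPCD and 60% water. Plasma exposure was evaluated over 24 h.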

The target in data set [8] is hERG (KCNH2) (Homo sapiens, UniProt Q12809). The data set is described as follows: Inhibition of human ERG expressed in CHO cells at 10 uM by patch clamp assay relative to control. The class given is cell-based. Particulars: CHO cells expressing human ERG.
The nature of data set [9]: AUC (0 to 24 hrs) in BALB-nu/nu mouse at 50 mg/kg, po by LC-MS/MS analysis. The data set is classed as ADME, organism-based. Also noted: time < 24 hr, dose 50 mg/kg, route oral. Particulars: plasma.

Sequence of Dual specificity mitogen-activated protein kinase kinase 1 (Q02750 whole entry): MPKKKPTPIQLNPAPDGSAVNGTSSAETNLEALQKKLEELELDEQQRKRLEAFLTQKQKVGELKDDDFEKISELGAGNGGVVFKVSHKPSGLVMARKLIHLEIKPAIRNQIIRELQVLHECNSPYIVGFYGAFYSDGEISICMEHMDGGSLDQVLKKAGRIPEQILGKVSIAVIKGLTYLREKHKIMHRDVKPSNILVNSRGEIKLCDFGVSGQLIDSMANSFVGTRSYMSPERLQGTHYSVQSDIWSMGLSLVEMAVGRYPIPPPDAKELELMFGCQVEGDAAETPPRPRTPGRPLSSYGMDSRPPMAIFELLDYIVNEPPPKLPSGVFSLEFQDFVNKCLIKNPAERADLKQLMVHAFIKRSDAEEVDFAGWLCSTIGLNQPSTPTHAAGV
Sequence of RAF proto-oncogene serine/threonine-protein kinase (P04049 whole entry): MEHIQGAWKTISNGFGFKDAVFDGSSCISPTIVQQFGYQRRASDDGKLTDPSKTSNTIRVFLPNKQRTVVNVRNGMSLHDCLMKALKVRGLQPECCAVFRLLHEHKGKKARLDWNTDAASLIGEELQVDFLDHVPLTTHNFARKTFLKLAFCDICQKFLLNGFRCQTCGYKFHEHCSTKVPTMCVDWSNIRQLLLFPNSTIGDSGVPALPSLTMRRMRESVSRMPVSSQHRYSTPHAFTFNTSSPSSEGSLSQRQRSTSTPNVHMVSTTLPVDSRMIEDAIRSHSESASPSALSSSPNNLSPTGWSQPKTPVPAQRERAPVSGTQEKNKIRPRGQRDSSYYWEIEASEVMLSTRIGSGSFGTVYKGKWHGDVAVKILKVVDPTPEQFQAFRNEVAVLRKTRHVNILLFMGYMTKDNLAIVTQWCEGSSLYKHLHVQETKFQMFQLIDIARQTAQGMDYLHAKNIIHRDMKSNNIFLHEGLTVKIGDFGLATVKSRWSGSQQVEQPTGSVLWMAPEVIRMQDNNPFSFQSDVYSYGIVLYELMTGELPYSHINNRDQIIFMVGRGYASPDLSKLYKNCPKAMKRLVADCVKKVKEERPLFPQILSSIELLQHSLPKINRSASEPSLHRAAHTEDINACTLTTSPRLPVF
Sequence of hERG (KCNH2) (Q12809 whole entry): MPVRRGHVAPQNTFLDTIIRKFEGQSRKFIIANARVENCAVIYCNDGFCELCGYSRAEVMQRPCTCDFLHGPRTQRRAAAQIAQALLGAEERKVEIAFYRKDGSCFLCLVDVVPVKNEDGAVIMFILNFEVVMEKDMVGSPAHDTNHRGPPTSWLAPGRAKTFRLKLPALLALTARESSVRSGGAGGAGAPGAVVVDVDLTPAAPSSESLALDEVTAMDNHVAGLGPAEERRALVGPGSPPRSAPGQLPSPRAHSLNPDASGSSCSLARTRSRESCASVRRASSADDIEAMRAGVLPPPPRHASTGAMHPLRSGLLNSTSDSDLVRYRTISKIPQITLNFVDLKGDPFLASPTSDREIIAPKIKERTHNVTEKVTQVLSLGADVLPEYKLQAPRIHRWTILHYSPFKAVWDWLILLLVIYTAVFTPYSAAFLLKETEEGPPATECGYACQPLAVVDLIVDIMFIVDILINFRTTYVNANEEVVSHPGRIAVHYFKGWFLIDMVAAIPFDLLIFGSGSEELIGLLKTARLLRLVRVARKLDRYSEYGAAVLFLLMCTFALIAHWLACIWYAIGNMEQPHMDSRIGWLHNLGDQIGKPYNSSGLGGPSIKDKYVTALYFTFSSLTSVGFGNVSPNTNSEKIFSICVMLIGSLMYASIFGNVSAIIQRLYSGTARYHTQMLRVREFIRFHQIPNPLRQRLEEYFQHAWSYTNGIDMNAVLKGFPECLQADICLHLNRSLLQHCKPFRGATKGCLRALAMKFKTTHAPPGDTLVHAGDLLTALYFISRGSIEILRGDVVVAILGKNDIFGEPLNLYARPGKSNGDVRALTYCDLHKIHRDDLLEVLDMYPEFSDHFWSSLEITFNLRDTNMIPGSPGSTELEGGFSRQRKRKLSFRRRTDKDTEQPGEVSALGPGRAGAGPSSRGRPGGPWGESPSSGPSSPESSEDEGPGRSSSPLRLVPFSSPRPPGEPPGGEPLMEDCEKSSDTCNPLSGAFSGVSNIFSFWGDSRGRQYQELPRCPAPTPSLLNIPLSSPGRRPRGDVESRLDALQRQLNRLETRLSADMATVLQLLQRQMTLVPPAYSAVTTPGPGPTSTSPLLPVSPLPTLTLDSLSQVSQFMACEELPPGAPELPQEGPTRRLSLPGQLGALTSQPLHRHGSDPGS

For `CNS(=O)(=O)Nc1cccc(Cc2c(C)c3ccc(Oc4nccs4)cc3oc2=O)c1F`, the IC50 in data set [1] is 26 nM; in data set [3], 63 nM; in data set [6], 11 nM. Also, the Papp in data set [2] turned out to be 3 ×10⁻⁶ cm/s. In [4], this compound registered a CLH of 9 µL/min/mg. This compound came in with a solubility in data set [5] of 15 µg/mL (≈ 31.5 µM).
As for `CNS(=O)(=O)Nc1cccc(Cc2c(C)c3ccc(OC(=O)N(C)C)cc3oc2=O)c1F`, the results for the IC50 in [1], in data set [3] and in [6] were 38 nM, 8 nM and 9 nM, respectively. In [2], the Papp stood at 5 ×10⁻⁶ cm/s. In data set [4], the CLH came out at 13 µL/min/mg. Moreover, the solubility in data set [5] is 81 µg/mL (≈ 175 µM).
`CNS(=O)(=O)[N-]c1cccc(Cc2c(C)c3ccc(OC(=O)N(C)C)cc3oc2=O)c1F.[Na+]`: in data set [7], the AUC(0-t) at 24 h worked out at 70 µM·h.
As for `CNS(=O)(=O)Nc1cccc(Cc2c(C)c3ccc(Oc4nccs4)cc3oc2=O)c1`, the IC50 in data set [1] was found to be 59 nM; in [3], 1500 nM; in data set [6], 160 nM. Further, the Papp in data set [2] turned out to be 2 ×10⁻⁶ cm/s. This compound also yielded a CLH in data set [4] of 24 µL/min/mg. This compound displayed a solubility in data set [5] of 9 µg/mL (≈ 19.7 µM).
In the case of `CNS(=O)(=O)Nc1cccc(Cc2c(C)c3cc(F)c(OC(=O)N(C)C)cc3oc2=O)c1`, the IC50 in data set [1] worked out at 64 nM; in data set [6], 22 nM. In addition, the Papp in [2] is 5 ×10⁻⁶ cm/s. Moreover, the CLH in data set [4] was found to be 13 µL/min/mg. Moreover, the solubility in data set [5] was 55 µg/mL (≈ 119 µM). In addition, the AUC(0-t) at 24 h in [7] is 99 µM·h.
`CNS(=O)(=O)[N-]c1cccc(Cc2c(C)c3ccc(Oc4nccs4)cc3oc2=O)c1.[Na+]` displayed an AUC(0-t) at 24 h in [7] of 190 µM·h.
Regarding `CNS(=O)(=O)[N-]c1cccc(Cc2c(C)c3ccc(OC(=O)N(C)C)cc3oc2=O)c1.[Na+]`, the AUC(0-t) at 24 h in data set [7] is 78 µM·h.
In data set [7], `CNS(=O)(=O)[N-]c1cccc(Cc2c(C)c3ccc(Oc4nccs4)cc3oc2=O)c1F.[Na+]` displayed an AUC(0-t) at 24 h of 366 µM·h. Compared with the last compound, the AUC(0-t) at 24 h is about 4.7-fold higher.
In the case of `CNS(=O)(=O)Nc1cccc(Cc2c(CF)c3ccc(OC(=O)N(C)C)cc3oc2=O)c1`, the figures for the IC50 in data set [1], in [3] and in [6] were 66 nM, 120 nM and 30 nM, respectively. In data set [2], the Papp is 4 ×10⁻⁶ cm/s. This compound gave a CLH in [4] of 22 µL/min/mg. Further, the concentration in solution in data set [5] (solubility) came to 72 µg/mL (≈ 155 µM). The same compound gave an AUC(0-t) at 24 h in [7] of 86 µM·h.
Regarding `CNS(=O)(=O)Nc1cccc(Cc2c(C)c3ccc(Oc4ncccn4)cc3oc2=O)c1C`, the IC50 in data set [1] amounted to 4200 nM; in data set [3], 3600 nM; in [6], 330 nM. The compound also displayed a solubility in data set [5] of less than 4 µg/mL.
For `CNS(=O)(=O)Nc1cccc(Cc2c(C)c3cc(I)c(OC(=O)N(C)C)cc3oc2=O)c1`, the IC50 was 5 nM in [1], 25 nM in data set [3] and 8 nM in [6]. The CLH in [4] came to 33 µL/min/mg. This compound also displayed a solubility in [5] of 8 µg/mL (≈ 14 µM). Moreover, the AUC(0-t) at 24 h in data set [7] came out at 16 µM·h.
Turning to `CN(C)C(=O)Oc1ccc2c(CF)c(Cc3cccc(NS(N)(=O)=O)c3)c(=O)oc2c1`, the IC50 in data set [1] was 60 nM; in data set [3] it was 220 nM; in [6] it was 200 nM. For the same compound, the Papp in data set [2] stood at 4 ×10⁻⁶ cm/s. Moreover, the CLH in data set [4] is 7 µL/min/mg. The compound also gave a solubility in data set [5] of 14 µg/mL (≈ 31.1 µM). In data set [7], this compound came in with an AUC(0-t) at 24 h of 84 µM·h.
Regarding `CNS(=O)(=O)Nc1cccc(Cc2c(C)c3ccc(OC(=O)N(C)C)cc3oc2=O)c1`, the IC50 in data set [1] came out at 110 nM; in data set [3] it was 300 nM; in data set [6] it was 24 nM. Moreover, in data set [2], the Papp is 6 ×10⁻⁶ cm/s. Moreover, the CLH in data set [4] came out at 20 µL/min/mg. Besides, the solubility in [5] is 32 µg/mL (≈ 71.8 µM).
`Cc1c(Cc2cccc([N-]S(N)(=O)=O)c2)c(=O)oc2cc(OC(=O)N(C)C)ccc12.[Na+]` showed an AUC(0-t) at 24 h in [7] of 104 µM·h.
Consider `CNS(=O)(=O)Nc1cccc(Cc2c(C)c3cc(C)c(OC(=O)N(C)C)cc3oc2=O)c1`, for which the IC50 in data set [1] came out at 29 nM; in data set [3], 78 nM; in data set [6], 22 nM. The CLH in data set [4] was found to be 17 µL/min/mg. In data set [5], the concentration in solution (solubility) was 11 µg/mL (≈ 23.9 µM). In addition, in data set [7], the AUC(0-t) at 24 h is 18 µM·h.
In the case of `CNS(=O)(=O)Nc1cccc(Cc2c(C)c3cc(C#N)c(OC(=O)N(C)C)cc3oc2=O)c1`, the IC50 in data set [1] was 85 nM; in data set [3] it was 55 nM; in [6], 24 nM. The same compound registered a CLH in data set [4] of 15 µL/min/mg. In data set [5], this compound displayed a solubility of 40 µg/mL (≈ 85 µM). Moreover, the AUC(0-t) at 24 h in data set [7] is 39 µM·h.
Take `CNS(=O)(=O)Nc1cccc(Cc2c(C)c3ccc(Oc4ncccn4)cc3oc2=O)c1F`: the inhibition at 10 µM in [8] came to 25%. Further, the IC50 came out at 97 nM in [1], 23 nM in data set [3] and 17 nM in data set [6]. For the same compound, in data set [2], the Papp amounted to 6 ×10⁻⁶ cm/s. This compound gave a CLH in data set [4] of 7 µL/min/mg. The compound also yielded a solubility in data set [5] of 13 µg/mL (≈ 27.6 µM). This compound also had an AUC(0-t) at 24 h in [7] of 425 µM·h.
Take `Cc1c(Cc2cccc(NS(N)(=O)=O)c2F)c(=O)oc2cc(OC(=O)N(C)C)ccc12`: the IC50 was 53 nM in data set [1], 13 nM in data set [3] and 18 nM in data set [6]. Further, the Papp in [2] was found to be 6 ×10⁻⁶ cm/s. The same compound gave a CLH in data set [4] of 6 µL/min/mg. This compound displayed a solubility in data set [5] of 273 µg/mL (≈ 607 µM).
For `C#Cc1cc2c(C)c(Cc3cccc(NS(=O)(=O)NC)c3)c(=O)oc2cc1OC(=O)N(C)C`, the results for the IC50 in [1], in data set [3] and in data set [6] were 100 nM, 70 nM and 140 nM, respectively. Besides, in data set [5], the solubility was 21 µg/mL (≈ 44.7 µM).
In the case of `Cc1c(Cc2cccc([N-]S(N)(=O)=O)c2F)c(=O)oc2cc(OC(=O)N(C)C)ccc12.[Na+]`, the AUC(0-t) at 24 h in data set [9] amounted to 40 µM·h.
As to `Cc1c(Cc2ccc(F)c(NS(N)(=O)=O)c2)c(=O)oc2cc(OC(=O)N(C)C)ccc12`, the figures for the IC50 in data set [1], in data set [3] and in data set [6] were 44 nM, 1100 nM and 610 nM, respectively. Moreover, the Papp in data set [2] was 6 ×10⁻⁶ cm/s. The CLH in data set [4] is 6 µL/min/mg. In data set [5], this compound returned a solubility of 37 µg/mL (≈ 82.3 µM).
Turning to `Cc1c(Cc2cccc(NS(N)(=O)=O)c2)c(=O)oc2cc(OC(=O)N(C)C)c(F)cc12`, the IC50 in [1] was determined as 110 nM; in data set [3], 180 nM; in data set [6] it was 87 nM. The Papp in data set [2] came out at 5 ×10⁻⁶ cm/s. This compound yielded a CLH in [4] of 6 µL/min/mg. This compound also had a solubility in data set [5] of 114 µg/mL (≈ 254 µM). The compound further yielded an AUC(0-t) at 24 h in data set [9] of 61 µM·h.
Take `CNS(=O)(=O)Nc1cccc(Cc2c(C)c3ccc(Oc4ncccn4)cc3oc2=O)c1`: the IC50 in data set [1] is 810 nM; in data set [3] it was greater than 10000 nM; in data set [6], 190 nM. The Papp in [2] was determined as 6 ×10⁻⁶ cm/s. This compound also came in with a CLH in [4] of 20 µL/min/mg. In data set [5], this compound came in with a solubility of 29 µg/mL (≈ 64.1 µM). For the same compound, the AUC(0-t) at 24 h in [7] is 223 µM·h.
Consider `Cc1c(Cc2cccc(NS(N)(=O)=O)c2)c(=O)oc2c(F)c(OC(=O)N(C)C)ccc12`, for which the IC50 amounted to 240 nM in data set [1], 120 nM in data set [3] and 140 nM in [6].
Regarding `Cc1c(Cc2cc(NS(N)(=O)=O)ccc2F)c(=O)oc2cc(OC(=O)N(C)C)ccc12`, the IC50 stood at 940 nM in data set [1], 830 nM in data set [3] and 950 nM in data set [6]. For the same compound, in data set [2], the Papp amounted to 5 ×10⁻⁶ cm/s. In addition, in data set [4], the CLH was 6 µL/min/mg. Moreover, in [5], the solubility was 9 µg/mL (≈ 20 µM). The same compound returned an AUC(0-t) at 24 h in [7] of 176 µM·h.
Consider `CNS(=O)(=O)Nc1ccc(F)c(Cc2c(C)c3ccc(OC(=O)N(C)C)cc3oc2=O)c1`, for which the IC50 in [1] was 2900 nM; in data set [3], 2400 nM; in data set [6] it was 550 nM. Further, in data set [2], the Papp was 5 ×10⁻⁶ cm/s. In data set [4], this compound displayed a CLH of 22 µL/min/mg. Further, the concentration in solution in data set [5] (solubility) was 51 µg/mL (≈ 110 µM). The compound also returned an AUC(0-t) at 24 h in data set [7] of 75 µM·h.

One may read the IC50 as the concentration that gives 50% inhibition. As a reminder, the solubility is the concentration that dissolves in the medium under given conditions. Lower therefore signals a poorly soluble substance. One may read the AUC(0-t) as exposure summed from dosing to a finite time, without extrapolation to infinity. A lower AUC(0-t) goes with low exposure. What is called inhibition is the share of the control response that was lost under treatment. A low value points to a response near the control.
